Laboratory results reported in the RNAGym collection of RNA variant scans (doi:10.1126/science.aae0568).
Variants at the floor of the assay were thinned out.

B1: tRNA (parent)
chain: GUUCCGUUGGCGUAAUGGUAACGCGUCUCCCUCCUAAGGAGAAGACUGCGGGUUCGAGUCCCGUACGGAACG

Variants of: B1
Test: yeast fitness relative to wild type (ratio to wild type); higher = fitter; tRNA-Arg(CCU), competitive growth, 37 C, YPD
In short: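 A pool of Saccharomyces cerevisiae strains, each with a tRNA-Arg(CCU) gene variant at the native genomic locus, was competed in YPD at 37°C for 24 hours across six parallel replicates. The variants had been chemically synthesised at a 3% per-site mutation rate over 69 sites, and gene amplicons before and after competition were read by 100-nucleotide paired-end sequencing. Darwinian fitness relative to wild type rested on changes in genotype frequencies. Genotypes required ≥ 100 starting reads, and estimates < 0.5 were set to 0.5.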

Row | Variant | yeast fitness
1 | C5G C22G U47A A70C | ≤ 0.5
2 | C5G C46A | 0.917
3 | C5G C46U | 0.88
4 | C5G A42C G68U | 0.593
5 | C5G C31U A36C G38A G56A A70U | ≤ 0.5
6 | C5G C46G A65C | 0.668
7 | C5G C34G C62A G63A | ≤ 0.5
8 | C5G C30U U32A C61G | ≤ 0.5
9 | C5G C11A A20U C29A A37C | ≤ 0.5
10 | C5G G6C C24U C46A | 0.559
11 | C5G C11A A15G G18A A42U | ≤ 0.5
12 | C5G G6A U53G A57C | ≤ 0.5
13 | C5G C30G C66U | ≤ 0.5
14 | C5G A36G A43U A69C | 0.655
15 | C5G A40C U53G C60A | ≤ 0.5
16 | C5G A36C G41C | ≤ 0.5
17 | C5G A21G U59A A69C A70C | ≤ 0.5
18 | C5G A36U G67A | 0.571
19 | C5G A69C A70G | 0.692
20 | C5G C31A G67C | 0.62
21 | C5G A42C G48A | 0.587
22 | C5G C29G C34U | ≤ 0.5
23 | C5G C27G C33U G56A | 0.527
24 | C5G A37U G67A | ≤ 0.5

Row | Variant | yeast fitness
25 | C5G A43G A69U | 0.762
26 | C5G G6C U26G C61U | 0.59
27 | C5G C22U C27U A36G A69C | ≤ 0.5
28 | C5G A37C A69C | 0.511
29 | C5G C34A A37U G44A G51A C55A A57U | ≤ 0.5
30 | C5G C46U G68C | 0.596
31 | C5G C55G A70U | ≤ 0.5
32 | C5G A43U G48C | 0.602
33 | C5G C61U A65U | 0.557
34 | C5G C27U C29G | ≤ 0.5
35 | C5G C30G G67C | 0.543
36 | C5G C24G C30G C31U U35A A36U G44A | 0.832
37 | C5G C62U A69C | 0.708
38 | C5G C24G C61A C62A G68C | 0.69
39 | C5G C49G G50A A57C | ≤ 0.5
40 | C5G C11G A14U A15U G56A U59G | ≤ 0.5
41 | C5G C11G G12A A37C G50A | 0.533
42 | C5G C27G A57C | ≤ 0.5
43 | C5G C11G G44A G50C U54C C61U A69U A70C | ≤ 0.5
44 | C5G C22A C33G | 0.61
45 | C5G A21G C22U | 0.689
46 | C5G A43U A69U | 0.62
47 | C5G C22G C55U | ≤ 0.5
48 | C5G C11G A15U A70U | ≤ 0.5

Row | Variant | yeast fitness
49 | C5G C34U U35C | 0.545
50 | C5G C34G G38C G68C | ≤ 0.5
51 | C5G C22A U26C C33G U35A | ≤ 0.5
52 | C5G C55U G68C | 0.506
53 | C5G C22A A42U G48A C62A | ≤ 0.5
54 | C5G A21G A45U G56A | 0.753
55 | C5G A37C C61U | ≤ 0.5
56 | C5G C22G C55G G63C | 0.679
57 | C5G C29G G52A G67A | ≤ 0.5
58 | C5G C22U C27U G41C A57C | 0.542
59 | C5G C30A A42C | ≤ 0.5
60 | C5G C27U G41C U53C | ≤ 0.5
61 | C5G C27G C61U | ≤ 0.5
62 | C5G C31U C49G C66U | ≤ 0.5
63 | C5G C34U C55G A70G | ≤ 0.5
64 | C5G C24U C61A A70C | ≤ 0.5
65 | C5G C29G A36U | ≤ 0.5
66 | C5G A36U C62U | ≤ 0.5
67 | C5G C11G A14C U35G A45C U47C U64A | ≤ 0.5
68 | C5G C46U C49U | 0.944
69 | C5G C29G A65G | 0.565
70 | C5G A69C | 0.932
71 | C5G A69G | 0.902
72 | C5G A69U | 0.894

Row | Variant | yeast fitness
73 | C5G A40C U59A | ≤ 0.5
74 | C5G C11U A42G C49U C66U G67A | ≤ 0.5
75 | C5G C24U A36C C49A | 0.577
76 | C5G C62G | 0.791
77 | C5G C33U G56C | 0.575
78 | C5G C34G C62G | 0.59
79 | C5G C22A A42C | ≤ 0.5
80 | C5G C31U U32C U54G C55U C61U | ≤ 0.5
81 | C5G A37C G51A U53C C62A | ≤ 0.5
82 | C5G C27G A43G | ≤ 0.5
83 | C5G C55U C61A A65U | 0.669
84 | C5G C27G C30U G51C C55A | ≤ 0.5
85 | C5G C27U C66U | 0.654
86 | C5G A21G U64C | 0.723
87 | C5G C11U A37C C49U C60A | 0.557
88 | C5G C22U A36G A65C | ≤ 0.5
89 | C5G C11A A14G G25C C29G C60U | ≤ 0.5
90 | C5G C24U C31A | ≤ 0.5
91 | C5G C11U A37C C49U | 0.609
92 | C5G G9A A43G G48C A69C | ≤ 0.5
93 | C5G A21C G39A | ≤ 0.5
94 | C5G C24G C31U C61A | ≤ 0.5
95 | C5G A43U A65C | 0.557
96 | C5G C11G C30U C31U A57G G63A | ≤ 0.5

Row | Variant | yeast fitness
97 | C5G C60A A69C | 0.532
98 | C5G C22U G50U | 0.563
99 | C5G C33A A57G | 0.59
100 | C5G C31U A36C G38A G50A | ≤ 0.5
101 | C5G G9A C11U A21U C22U A57C C60G | 0.535
102 | C5G C24G C60G | 0.518
103 | C5G C34A A37U G44A G51A C55A | 0.654
104 | C5G C27U U54C | 0.747
105 | C5G C33A G41C A65C | ≤ 0.5
106 | C5G C27U C62U | 0.626
107 | C5G C22U U26C | ≤ 0.5
108 | C5G A37C | 0.731
109 | C5G A37U | 0.726
110 | C5G A21U C49U | ≤ 0.5
111 | C5G C30U C34U A37U G68C | ≤ 0.5
112 | C5G C11G A70U | ≤ 0.5
113 | C5G C30U C31G C61A A69U | ≤ 0.5
114 | C5G C11U G67C | 0.699
115 | C5G C27G | 0.81
116 | C5G C31U A36C G38A U54A | ≤ 0.5
117 | C5G C11A C22G A36U G63A | ≤ 0.5
118 | C5G A36U C61U A65C G67A G68A | ≤ 0.5
119 | C5G C30G G56A G58C C61G | ≤ 0.5
120 | C5G C55U A65C A70U | ≤ 0.5

Row | Variant | yeast fitness
121 | C5G G9A A65C | 0.596
122 | C5G A40U G58C | 0.732
123 | C5G C22A A43G | 0.557
124 | C5G G9A C27G C61U | ≤ 0.5
125 | C5G C27U C61G | ≤ 0.5
126 | C5G C27U C31A U35C C55G C66U A70C | ≤ 0.5
127 | C5G A45C C46U | 0.643
128 | C5G C29G C33A | ≤ 0.5
129 | C5G C11G C30U C31U A57G | 0.8
130 | C5G A43G G56A C61G C62A | ≤ 0.5
131 | C5G C22G C55G A70U | ≤ 0.5
132 | C5G A45C | 0.85
133 | C5G G6C U54C G56C G58A | ≤ 0.5
134 | C5G G6C G67A | ≤ 0.5
135 | C5G A21C C24U C33U | ≤ 0.5
136 | C5G C31G G52C U54A C62G | 0.5
137 | C5G C29U C33U G39C | 0.724
138 | C5G C11U C30U A36C G58A G67C | ≤ 0.5
139 | C5G C62U C66G | 0.641
140 | C5G C27G U28A C30U G48A G58A C66U | ≤ 0.5
141 | C5G A42G C61A G63C | ≤ 0.5
142 | C5G C46U C66A | 0.524
143 | C5G C11A A21G | 0.581
144 | C5G G6C A37G G51C A57G | ≤ 0.5

Row | Variant | yeast fitness
145 | C5G C29A G48A | ≤ 0.5
146 | C5G C30A A36G U64C | ≤ 0.5
147 | C5G C11U G25A | 0.787
148 | C5G A36G A45G G51C C61A | ≤ 0.5
149 | C5G G6A G25A | 0.675
150 | C5G A21G C62U | 0.677
151 | C5G G6C U64C | 0.586
152 | C5G C34U C46A C62U | ≤ 0.5
153 | C5G A21G C27G C34G A43C C46G A70G | 0.561
154 | C5G C30U | 0.799
155 | C5G C34U G44C U47G | ≤ 0.5
156 | C5G C61G A69C | 0.574
157 | C5G C33U | 0.673
158 | C5G C33A | 0.616
159 | C5G C46G A69U | 0.712
160 | C5G A36U U54C | ≤ 0.5
161 | C5G C66U | 0.74
162 | C5G G6A C29U C33G G38A G67U | ≤ 0.5
163 | C5G C11U A37U | ≤ 0.5
164 | C5G C27U C46U U54C | ≤ 0.5
165 | C5G A43G | 0.746
166 | C5G A37C G38A | 0.562
167 | C5G C11G U35G A42G G56C | ≤ 0.5
